Test [1] concerns Granta. The test is described as follows: Cytotoxicity against human Granta cells assessed as reduction in cell viability after 72 hrs by MTT assay. The class given is functional, cell-based. The method, boiled down:
(§1)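 Cells seeded in triplicate at 3 × 10³ cells/well: 293_CHI3L1, U373 and C6 in DMEM; UPN1 in alpha-MEM; Granta, JeKo and Mino in RPMI. Compounds added by serial dilution at final 0.01, 0.1, 1, 10 and 100 µM for 72 h. MTT read-out gives viable cells as % of DMSO vehicle control. IC50 is the concentration giving 50% cell death versus control.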
For orientation: Tetrazolium dyes change colour on reduction, which living cells bring about.

Test [2] in a line: Cytotoxicity against human UPN1 cells assessed as reduction in cell viability after 72 hrs by MTT assay. The class given is functional, cell-based. Particulars: UPN1, 72 h. The method, boiled down:
as §1

A short description of test [3]: Cytotoxicity against human Jeko cells assessed as reduction in cell viability after 72 hrs by MTT assay. Format: functional, cell-based. Particulars: JeKo-1, 72 h. The procedure, abridged: as §1
Test [4] in a line: Cytotoxicity against human Mino cells assessed as reduction in cell viability after 72 hrs by MTT assay. The class given is functional, cell-based. The method, boiled down:
as §1

The subject of test [5] is C6. The test is described as follows: Cytotoxicity against rat C6 cells assessed as reduction in cell viability after 72 hrs by MTT assay. The class given is functional, cell-based. Conditions: C6, 72 h. The method, boiled down:
as §1

The nature of test [6]: Cytotoxicity against human U373 cells assessed as reduction in cell viability after 72 hrs by MTT assay. Format: functional, cell-based, U-373MG ATCC. Particulars: U373 MG. The method, boiled down: as §1
Test [7] has as its target T1, Mitogen-activated protein kinase; ERK1/ERK2 (Homo sapiens) (UniProt P27361+P28482). Put plainly: Inhibition of ERK1/2 phosphorylation in human HEK293 cells overexpressing CHI3L1 gene after 24 hrs by Western blot analysis. The class given is cell-based. The method, boiled down: (§2)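 293_CHI3L1 or U373 cells seeded in triplicate at 10⁵ cells/well in DMEM/10% FBS and grown to near-confluence. Serum-starved 24 h; U373 then stimulated with 10% FBS. Treated with compound 24 h. Lysates run on 10% SDS–PAGE and blotted for phospho-ERK1/2 or phospho-AKT1 (4 °C overnight), ECL detection. Membranes stripped and reprobed for β-actin.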
Background: Immunoblotting shows a protein as a band on a membrane.

Test [8] is described as follows: Cytotoxicity against human Small cell lung cancer cells assessed as reduction in cell viability after 72 hrs by MTT assay. Particulars: Cancer cell lines. Format: functional, cell-based.
Test [9] has as its target RAC-alpha serine/threonine-protein kinase (Homo sapiens) (UniProt P31749). Put plainly: Inhibition of AKT1 phosphorylation in human HEK293 cells overexpressing CHI3L1 gene at 50 uM after 24 hrs by Western blot analysis. Format: cell-based. The method, boiled down: as §2
Test [10] shares this target. The test is described as follows: Inhibition of AKT1 phosphorylation in human HEK293 cells overexpressing CHI3L1 gene at 10 uM after 24 hrs by Western blot analysis. Format: cell-based. The method, boiled down:
as §2

The target in test [11] is T1, Mitogen-activated protein kinase; ERK1/ERK2 (Homo sapiens). Put plainly: Inhibition of ERK1/2 phosphorylation in human U373 cells overexpressing CHI3L1 gene after 24 hrs by Western blot analysis. Format: cell-based. Particulars: U-373MG ATCC. The method, boiled down:
as §2

Test [12] relates to HEK293. The test is described as follows: Cytotoxicity against HEK293 cells overexpressing CHI3L1 gene assessed as reduction in cell viability at 50 uM after 72 hrs by MTT assay. Format: functional, cell-based. Conditions: Homo sapiens.
The target of test [13] is T1, Mitogen-activated protein kinase; ERK1/ERK2 (Homo sapiens). Put plainly: Inhibition of ERK1/2 phosphorylation in human U373 cells at 50 uM after 24 hrs by Western blot analysis. Conditions: U-373MG ATCC. The class given is cell-based. The procedure, abridged:
as §2

The nature of test [14]: (§3) Cytotoxicity against human U373 cells assessed as reduction in cell viability at 1 uM after 72 hrs by MTT assay in presence of temozolomide. The class given is functional, U-373MG ATCC. The method, boiled down:
(§4)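 U373 or C6 glioma cells seeded in triplicate at 3 × 10³ cells/well in DMEM. Exposed 72 h to temozolomide at final 10, 100, 250, 500 and 1000, alone or combined with 1 µM bradykinin antagonist. MTT read-out gives viability as % of vehicle control. Mean of two experiments run in triplicate.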

Test [15] has as its system C6. The test is described as follows: Cytotoxicity against rat C6 cells assessed as reduction in cell viability at 1 uM after 72 hrs by MTT assay in presence of temozolomide. Format: functional. The procedure, abridged: as §4
The target of test [16] is T1, Mitogen-activated protein kinase; ERK1/ERK2 (Homo sapiens). The test is described as follows: Inhibition of ERK1/2 phosphorylation in human HEK293 cells overexpressing CHI3L1 gene at 10 uM after 24 hrs by Western blot analysis. Format: cell-based. The procedure, abridged:
as §2

Test [17] concerns the target RAC-alpha serine/threonine-protein kinase (Homo sapiens) (UniProt P31749). The test is described as follows: Inhibition of AKT1 phosphorylation in human HEK293 cells overexpressing CHI3L1 gene after 24 hrs by Western blot analysis. The class given is cell-based. The procedure, abridged: as §2
The subject of test [18] is HEK293. Put plainly: Cytotoxicity against HEK293 cells overexpressing CHI3L1 gene assessed as reduction in cell viability after 72 hrs by MTT assay. The class given is functional, cell-based. Particulars: Homo sapiens, HEK293, 72 h. The method, boiled down:
as §1

Test [19] can be described thus: Antitumor activity against human Small cell lung cancer cells xenografted in mouse assessed as tumor growth inhibition. Format: functional, Cancer cell lines. (Xenograft models place foreign cells or tissue in a host animal.)
Test [20] addresses RAC-alpha serine/threonine-protein kinase (Homo sapiens) (UniProt P31749). Put plainly: Inhibition of AKT1 phosphorylation in human U373 cells overexpressing CHI3L1 gene after 24 hrs by Western blot analysis. The class given is cell-based. Conditions: U-373MG ATCC. The method, boiled down: as §2
The target is the same in test [21]. The test is described as follows: Inhibition of AKT1 phosphorylation in human U373 cells at 10 uM after 24 hrs by Western blot analysis. Conditions: U-373MG ATCC. The class given is cell-based. The method, boiled down:
as §2

For test [22], the target named is T1, Mitogen-activated protein kinase; ERK1/ERK2 (Homo sapiens). The test is described as follows: Inhibition of ERK1/2 phosphorylation in human HEK293 cells overexpressing CHI3L1 gene at 50 uM after 24 hrs by Western blot analysis. The class given is cell-based. The procedure, abridged: as §2
A short description of test [23]: Cytotoxicity against human Jeko cells assessed as viable cells at 100 uM after 72 hrs by MTT assay. Conditions: JeKo-1, 72 h, read-out: Activity. The class given is functional. The method, boiled down: as §1
Test [24] relates to Mino. Put plainly: Cytotoxicity against human Mino cells assessed as reduction in cell viability at 100 uM after 72 hrs by MTT assay. The class given is functional, cell-based. The procedure, abridged:
as §1

The test system of test [25] is Granta. The test is described as follows: Cytotoxicity against human Granta cells assessed as reduction in cell viability at 100 uM after 72 hrs by MTT assay. Format: functional, cell-based. The procedure, abridged:
as §1

Test [26] can be described thus: Cytotoxicity against human UPN1 cells assessed as viable cells at 100 uM after 72 hrs by MTT assay. Particulars: UPN1, 72 h, read-out: Activity. Format: functional. The method, boiled down: as §1
Test [27] relates to U-373MG ATCC. Described as §3. Format: functional. The method, boiled down: as §4

The structures appear in SMILES notation. The source made the active and inactive calls. No cut-off for these calls is given here.

Sequence of RAC-alpha serine/threonine-protein kinase (Homo sapiens) (P31749 whole entry): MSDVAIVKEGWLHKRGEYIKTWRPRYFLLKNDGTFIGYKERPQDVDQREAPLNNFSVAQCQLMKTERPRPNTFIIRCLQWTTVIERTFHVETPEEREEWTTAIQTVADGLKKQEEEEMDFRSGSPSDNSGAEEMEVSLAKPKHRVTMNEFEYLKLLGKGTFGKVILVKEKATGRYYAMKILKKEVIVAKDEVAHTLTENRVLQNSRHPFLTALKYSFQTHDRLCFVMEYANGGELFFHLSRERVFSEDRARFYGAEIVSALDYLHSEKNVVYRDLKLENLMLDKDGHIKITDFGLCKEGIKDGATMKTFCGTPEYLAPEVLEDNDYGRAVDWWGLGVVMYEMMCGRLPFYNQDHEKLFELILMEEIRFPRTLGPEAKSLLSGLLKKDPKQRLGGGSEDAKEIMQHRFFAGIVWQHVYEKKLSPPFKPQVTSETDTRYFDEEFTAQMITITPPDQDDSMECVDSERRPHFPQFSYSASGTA
T1 sequence (P27361 whole entry, looked up): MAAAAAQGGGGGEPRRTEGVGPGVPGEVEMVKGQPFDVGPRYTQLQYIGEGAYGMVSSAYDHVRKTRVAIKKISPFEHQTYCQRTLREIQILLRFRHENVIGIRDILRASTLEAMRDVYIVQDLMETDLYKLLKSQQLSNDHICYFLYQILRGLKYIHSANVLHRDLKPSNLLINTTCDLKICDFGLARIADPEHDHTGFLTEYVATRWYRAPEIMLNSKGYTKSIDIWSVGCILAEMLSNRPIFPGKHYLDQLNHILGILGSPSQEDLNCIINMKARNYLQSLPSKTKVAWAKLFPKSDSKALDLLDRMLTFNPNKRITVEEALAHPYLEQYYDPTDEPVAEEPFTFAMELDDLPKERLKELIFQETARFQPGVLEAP
T1 sequence (P28482 whole entry, looked up): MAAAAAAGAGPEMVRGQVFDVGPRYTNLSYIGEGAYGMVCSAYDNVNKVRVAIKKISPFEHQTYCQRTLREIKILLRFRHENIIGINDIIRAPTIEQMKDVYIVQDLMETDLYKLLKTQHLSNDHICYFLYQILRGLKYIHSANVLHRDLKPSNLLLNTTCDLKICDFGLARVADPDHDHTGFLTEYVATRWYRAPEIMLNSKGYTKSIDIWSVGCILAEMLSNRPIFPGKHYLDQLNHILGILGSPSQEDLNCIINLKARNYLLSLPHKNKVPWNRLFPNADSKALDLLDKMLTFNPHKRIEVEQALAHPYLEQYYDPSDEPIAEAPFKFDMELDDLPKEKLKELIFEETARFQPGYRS

Turning to `O=C1N=C(N2N=C(c3ccccc3)CC2c2ccc(Cl)cc2)S/C1=C1\C(=O)Nc2ccccc21` (configuration not stated), the IC50 in test [1], in test [2] and in [3] was over 100 µM each time.
As for `CN(C)c1ccc(C2CC(c3ccc(Cl)cc3)=NN2C2=NC(=O)/C(=C3/C(=O)Nc4ccc(Br)cc43)S2)cc1` (configuration not stated), the half-maximal inhibitory concentration (IC50) (commonly the point on the concentration scale where inhibition reaches its midpoint) in [4] stood at 0.16 µM.
With `O=C1N=C(N2N=C(c3ccc(Br)cc3)CC2c2ccc(Cl)cc2)S/C1=C1\C(=O)Nc2ccccc21` (configuration not stated), the concentration for half-maximal inhibition (IC50) in [4] stood at 10 µM.
Same read-out and setting: for `O=C1N=C(N2N=C(c3ccc(Br)cc3)CC2c2ccc(Cl)cc2)S/C1=C1\C(=O)Nc2ccc(Br)cc21` (configuration not stated) the value was 0.27 µM.
Consider `COc1ccc(-c2nnc(NC(=O)CN3C(=O)S/C(=C\c4ccc(N(C)C)cc4)C3=O)o2)cc1`, for which the half-maximal inhibitory concentration (IC50) in test [1], in [2] and in test [3] was over 100 µM in each case.
Consider `O=C1N=C(N2N=C(c3ccc(Cl)cc3)CC2c2ccc(Cl)cc2)S/C1=C1\C(=O)Nc2ccc(Cl)cc21` (configuration not stated), for which the half-maximal inhibitory concentration (IC50) was 1.22 µM in test [5] and 80.7 µM in test [4].
Consider `O=C1N=C(Nc2ccc(O)cc2)S/C1=C\c1ccc(Cl)cc1`, for which the IC50 is over 100 µM in [1], over 100 µM in test [2], over 100 µM in test [3] and 61.2 µM in [4].
Turning to `CC1(C)CC(NC(=O)[C@H](Cc2ccc(OCc3c(Cl)cccc3Cl)cc2)NC(=O)/C=C/c2c(F)c(F)c(F)c(F)c2F)CC(C)(C)N1`, the IC50 was 3.3 µM in test [6]; 63.3 µM in test [1]; 1.8 µM in test [8]; over 100 µM in [2]; 4 µM in test [5]; 3.8 µM in test [18]. The IC50 in test [3] amounted to 49.3 µM. Further, the inhibition entry in [7], in test [11], in test [17] and in [20] was “Dose-dependent effect” each time. Moreover, the inhibition entry in [9], in test [10], in [12], in test [16], in test [21] and in test [22] was “Active” each time. Further, the inhibition result in test [13] was “inactive”. Moreover, the Activity in [14] and in [15] was 80% throughout. In test [19], the inhibition of tumour growth (TGI) (in general, the reduction of tumour growth relative to the control group) stood at 91%.
As for `O=C1N=C(N2N=C(c3ccc(Br)cc3)CC2c2ccc(Cl)cc2)S/C1=C1\C(=O)Nc2ccc(Cl)cc21` (configuration not stated), in test [4], the concentration for half-maximal inhibition (IC50) came to 7.4 µM.
Turning to `O=C1N=C(N2N=C(c3ccc(Cl)cc3)CC2c2ccc(Cl)cc2)S/C1=C1\C(=O)Nc2ccccc21` (configuration not stated), the viability at 100 µM in [23] and in [26] was 60% in each case. The outcome in [24] and in [25] was inactive. Further, the half-inhibitory concentration (IC50) in test [4] turned out to be 68.2 µM.
For `COc1ccc(NC(=O)COc2ccc(Cl)cc2/C=C2\SC(=S)N(Nc3nc4ccccc4s3)C2=O)cc1`, in [4], the IC50 is 55.3 µM.
On to `O=C1N=C(N2N=C(c3ccc(Cl)cc3)CC2c2ccc(Cl)cc2)S/C1=C1\C(=O)Nc2ccc(Br)cc21` (configuration not stated), for which, in test [4], the concentration for half-maximal inhibition (IC50) turned out to be 0.73 µM.
Take `N=C(N)NCCC[C@H](NC(=O)C1CC2CCCCC2N1C(=O)[C@H](NC(=O)[C@H](CO)NC(=O)[C@@H](NC(=O)CNC(=O)[C@@H]1C[C@@H](O)CN1C(=O)[C@@H]1CCCN1C(=O)[C@H](CCCNC(=N)N)NC(=O)[C@@H](CCCNC(=N)N)NC(=O)/C=C/c1c(F)c(F)c(F)c(F)c1F)C1Cc2ccccc2C1)C1Cc2ccccc2C1)C(=O)O` (some centres not stated): the IC50 in test [6] was over 100 µM; in test [1], over 100 µM; in test [2], over 100 µM; in test [5], 37 µM; in test [18] it was 67.9 µM; in test [3], 50.5 µM. Further, the inhibition entry in test [7], in test [11], in [17] and in test [20] was “inactive” throughout.
`CC1(C)CC(NC(=O)[C@H](Cc2ccc(OCc3c(Cl)cccc3Cl)cc2)NC(=O)OCC2c3ccccc3-c3ccccc32)CC(C)(C)N1`: the IC50 in [6] was 20 µM; in test [1] it was 41.2 µM; in test [2], over 100 µM; in test [5], 15 µM; in [18], 25.8 µM; in [3], 52.3 µM. In addition, the outcome in test [27] and in [15] was inactive.
